Data on seven compounds can be found in article PMC10205775 (Saudi Pharmaceutical Journal : SPJ, 2023).

“And” between values parts separate entries of the source, which are not always exact repeats. Identical values can stand only once.

The subject of one experiment is HepG2. Description: MTT antiproliferative assay, HepG2. Conditions: Homo sapiens, HepG2, read-out: In vitro Cytotoxicity IC50 HepG2. It counts as cell-based.
For a further experiment, the system named is MDA-MB-231. Description: MTT antiproliferative assay, MDA-MB-231. Conditions: Homo sapiens, MDA-MB-231, read-out: In vitro Cytotoxicity IC50 MDA-MB-231. It counts as cell-based.
Experiment [1] has as its system HepG2, MCF-7, MDA-MB-231 and HeLa. Kind of experiment: MTT antiproliferative assay, all tested cell lines. Type of experiment: cell-based. Conditions: Homo sapiens, read-out: IC50 values against all tested cell lines (range).
The test system of the next experiment is HeLa. Kind of experiment: MTT antiproliferative assay, HeLa. Conditions: Homo sapiens, read-out: In vitro Cytotoxicity IC50 HeLa.
A further experiment deals with MCF-7. Kind of experiment: MTT antiproliferative assay, MCF-7. To be noted: Homo sapiens, MCF7, read-out: In vitro Cytotoxicity IC50 MCF-7.
In the next experiment the target is CDK2 (Homo sapiens, UniProt P24941). Description: In vitro protein kinase assay, CDK2. It counts as biochemical.
A further experiment addresses EGFR (Homo sapiens, UniProt P00533). Description: In vitro protein kinase assay, EGFR. Type of experiment: biochemical.
The target in the next experiment is Her2 (Homo sapiens, UniProt P04626). Description: In vitro protein kinase assay, Her2. It counts as biochemical.
A further experiment concerns the target VEGFR2 (Homo sapiens, UniProt P35968). Description: In vitro protein kinase assay, VEGFR2. Type of experiment: biochemical.
Experiment [2] relates to HepG2 cells. Description: Cell cycle distribution by flow cytometry. It counts as cell-based, human. Conditions: 8.39 μM of compound 7, 24 h.
The subject of experiment [3] is HepG2 cells. Kind of experiment: Annexin-V/propidium iodide double staining apoptosis assay. It counts as cell-based, human. To be noted: 24 h incubation.
A further experiment concerns Caspase 3. Kind of experiment: Apoptotic protein expression, Caspase 3. To be noted: HepG2 cells, 8.39 μM of compound 7, 24 h; control = 1. Type of experiment: cell-based, human. In short, it runs like this:
(§1)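 HepG2 cells were incubated with 8.39 μM test compound for 24 h. Apoptotic protein levels were measured by a previously reported method. Expression was normalised to β-actin and given as fold change versus untreated HepG2 cells, which were set to 1. Values are means of three experiments.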

The next experiment relates to Caspase 9. Description: Apoptotic protein expression, Caspase 9. Type of experiment: cell-based, human. To be noted: HepG2 cells, 8.39 μM of compound 7, 24 h; control = 1. An outline of the steps: as §1

Sequence of VEGFR2 (P35968 20-1356): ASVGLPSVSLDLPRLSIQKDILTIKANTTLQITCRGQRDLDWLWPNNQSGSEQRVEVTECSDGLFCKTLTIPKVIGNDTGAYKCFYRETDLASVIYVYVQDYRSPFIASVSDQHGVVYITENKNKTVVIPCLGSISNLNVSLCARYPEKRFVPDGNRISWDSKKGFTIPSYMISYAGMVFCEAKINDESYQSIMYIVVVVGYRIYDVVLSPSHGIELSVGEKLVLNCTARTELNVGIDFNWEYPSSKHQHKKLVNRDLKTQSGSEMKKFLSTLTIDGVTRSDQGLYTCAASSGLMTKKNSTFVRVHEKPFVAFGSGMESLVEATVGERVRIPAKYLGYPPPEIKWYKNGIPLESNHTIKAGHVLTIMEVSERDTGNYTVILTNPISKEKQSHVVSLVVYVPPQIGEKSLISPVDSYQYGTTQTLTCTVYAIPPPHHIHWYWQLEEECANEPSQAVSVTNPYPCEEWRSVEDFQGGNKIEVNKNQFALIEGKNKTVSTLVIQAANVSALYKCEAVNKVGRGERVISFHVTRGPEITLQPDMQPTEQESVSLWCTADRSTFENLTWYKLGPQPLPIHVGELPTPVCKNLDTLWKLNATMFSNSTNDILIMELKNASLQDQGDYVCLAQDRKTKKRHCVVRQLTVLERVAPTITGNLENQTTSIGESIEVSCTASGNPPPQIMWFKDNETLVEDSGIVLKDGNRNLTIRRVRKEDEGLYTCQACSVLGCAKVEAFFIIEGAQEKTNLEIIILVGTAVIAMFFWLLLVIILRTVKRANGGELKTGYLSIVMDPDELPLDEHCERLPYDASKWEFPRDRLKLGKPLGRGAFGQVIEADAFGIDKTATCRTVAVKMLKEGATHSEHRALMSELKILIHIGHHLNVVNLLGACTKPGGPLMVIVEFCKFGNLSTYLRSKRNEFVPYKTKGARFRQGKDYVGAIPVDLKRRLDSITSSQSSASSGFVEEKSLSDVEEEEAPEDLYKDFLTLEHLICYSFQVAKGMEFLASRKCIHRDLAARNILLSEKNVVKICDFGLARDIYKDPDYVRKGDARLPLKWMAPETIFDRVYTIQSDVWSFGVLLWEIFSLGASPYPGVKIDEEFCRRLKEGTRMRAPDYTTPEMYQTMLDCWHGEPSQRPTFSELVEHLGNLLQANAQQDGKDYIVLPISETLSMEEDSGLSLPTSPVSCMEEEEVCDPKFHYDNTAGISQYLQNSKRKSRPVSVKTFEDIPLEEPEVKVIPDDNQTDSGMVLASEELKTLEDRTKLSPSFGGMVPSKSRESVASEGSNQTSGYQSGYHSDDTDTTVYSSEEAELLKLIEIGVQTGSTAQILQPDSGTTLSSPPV
Sequence of EGFR (P00533 25-1210): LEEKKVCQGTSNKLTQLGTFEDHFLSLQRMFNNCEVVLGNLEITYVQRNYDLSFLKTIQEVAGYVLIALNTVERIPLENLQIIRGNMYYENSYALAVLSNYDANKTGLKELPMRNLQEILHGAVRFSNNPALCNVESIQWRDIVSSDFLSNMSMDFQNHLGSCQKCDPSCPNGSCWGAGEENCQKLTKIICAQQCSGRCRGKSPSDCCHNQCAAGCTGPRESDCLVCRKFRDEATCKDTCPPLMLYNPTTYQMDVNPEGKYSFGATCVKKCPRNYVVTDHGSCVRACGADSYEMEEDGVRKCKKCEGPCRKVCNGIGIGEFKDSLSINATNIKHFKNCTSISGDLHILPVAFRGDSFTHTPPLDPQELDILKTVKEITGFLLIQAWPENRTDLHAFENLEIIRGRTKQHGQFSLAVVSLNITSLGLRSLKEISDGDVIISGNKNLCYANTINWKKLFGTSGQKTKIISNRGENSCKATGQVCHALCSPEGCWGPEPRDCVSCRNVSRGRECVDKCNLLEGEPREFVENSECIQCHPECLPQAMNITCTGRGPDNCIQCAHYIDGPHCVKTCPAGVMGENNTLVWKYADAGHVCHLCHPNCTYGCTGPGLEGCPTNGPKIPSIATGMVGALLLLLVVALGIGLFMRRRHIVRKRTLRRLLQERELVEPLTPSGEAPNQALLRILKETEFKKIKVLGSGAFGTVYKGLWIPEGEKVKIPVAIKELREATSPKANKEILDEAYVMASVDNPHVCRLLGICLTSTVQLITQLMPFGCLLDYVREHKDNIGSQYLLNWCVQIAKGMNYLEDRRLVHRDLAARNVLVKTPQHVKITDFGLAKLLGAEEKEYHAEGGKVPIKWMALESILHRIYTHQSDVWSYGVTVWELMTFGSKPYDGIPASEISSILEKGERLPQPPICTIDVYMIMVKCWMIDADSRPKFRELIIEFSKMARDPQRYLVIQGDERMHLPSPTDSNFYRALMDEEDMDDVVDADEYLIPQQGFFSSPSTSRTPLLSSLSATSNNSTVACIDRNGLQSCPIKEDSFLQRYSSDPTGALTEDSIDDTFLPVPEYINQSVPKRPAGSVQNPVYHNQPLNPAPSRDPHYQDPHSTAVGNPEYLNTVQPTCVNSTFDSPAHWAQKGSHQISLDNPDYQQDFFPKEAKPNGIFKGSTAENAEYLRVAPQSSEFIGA
Sequence of Her2 (P04626 23-1255): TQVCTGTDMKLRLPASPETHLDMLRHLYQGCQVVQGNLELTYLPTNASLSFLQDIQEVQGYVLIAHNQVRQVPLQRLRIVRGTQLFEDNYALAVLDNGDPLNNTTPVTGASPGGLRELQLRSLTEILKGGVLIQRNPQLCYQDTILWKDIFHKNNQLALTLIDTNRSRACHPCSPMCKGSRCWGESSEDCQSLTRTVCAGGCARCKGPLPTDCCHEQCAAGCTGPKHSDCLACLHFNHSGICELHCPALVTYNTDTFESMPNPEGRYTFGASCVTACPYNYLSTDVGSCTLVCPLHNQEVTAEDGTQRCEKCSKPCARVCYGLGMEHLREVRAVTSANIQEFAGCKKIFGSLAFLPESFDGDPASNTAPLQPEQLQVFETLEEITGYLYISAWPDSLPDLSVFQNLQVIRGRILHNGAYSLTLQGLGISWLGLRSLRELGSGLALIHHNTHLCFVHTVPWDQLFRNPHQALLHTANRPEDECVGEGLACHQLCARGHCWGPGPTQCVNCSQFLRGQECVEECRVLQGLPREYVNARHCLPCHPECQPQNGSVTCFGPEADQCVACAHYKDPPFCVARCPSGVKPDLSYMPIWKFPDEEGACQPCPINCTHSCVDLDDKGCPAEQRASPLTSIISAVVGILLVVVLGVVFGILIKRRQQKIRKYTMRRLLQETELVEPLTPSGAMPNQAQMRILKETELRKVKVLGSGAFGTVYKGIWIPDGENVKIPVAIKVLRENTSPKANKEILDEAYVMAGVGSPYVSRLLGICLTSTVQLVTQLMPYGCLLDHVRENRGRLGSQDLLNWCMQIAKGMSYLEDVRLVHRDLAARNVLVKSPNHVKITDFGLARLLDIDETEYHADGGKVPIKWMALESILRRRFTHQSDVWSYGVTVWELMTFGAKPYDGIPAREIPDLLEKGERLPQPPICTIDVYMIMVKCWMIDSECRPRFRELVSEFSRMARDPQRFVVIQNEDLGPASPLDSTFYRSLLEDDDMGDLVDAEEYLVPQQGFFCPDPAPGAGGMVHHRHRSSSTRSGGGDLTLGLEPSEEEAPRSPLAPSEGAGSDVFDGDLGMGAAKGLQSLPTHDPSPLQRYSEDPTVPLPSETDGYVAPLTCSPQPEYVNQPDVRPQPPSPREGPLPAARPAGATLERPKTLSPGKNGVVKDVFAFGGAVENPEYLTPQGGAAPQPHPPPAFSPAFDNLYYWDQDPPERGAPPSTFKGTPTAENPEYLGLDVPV

Take `O=C1Nc2ccccc2C1=NNc1ncnc2[nH]ccc12` [Compound 3, 3-(2-(7H-pyrrolo[2,3-d]pyrimidin-4-yl)hydrazineylidene)indolin-2-one]: the IC50 was 19.1 ± 1.4 µM with HepG2; 7.86 ± 0.6 µM in the experiment with MDA-MB-231; 7.86 to 27.6 µM in [1]; 9.86 ± 0.7 µM in the experiment on HeLa; 14.2 ± 1.2 µM with MCF-7.

For the compound `O=C1Nc2ccc(Cl)cc2C1=NNc1ncnc2[nH]ccc12` [Compound 4, 3-(2-(7H-pyrrolo[2,3-d]pyrimidin-4-yl)hydrazineylidene)-5-chloroindolin-2-one], the 50% inhibitory concentration (IC50) worked out at 28.4 ± 2.1 µM with HepG2, 21.1 ± 1.8 µM in the experiment with MDA-MB-231, 24.2 ± 1.8 µM in the experiment on HeLa and 33.9 ± 2.2 µM with MCF-7.

With `O=C1Nc2ccc(F)cc2C1=NNc1ncnc2[nH]ccc12` [Compound 5, 3-(2-(7H-pyrrolo[2,3-d]pyrimidin-4-yl)hydrazineylidene)-5-fluoroindolin-2-one], the IC50 with HepG2 turned out to be 37.3 ± 2.5 µM; with MDA-MB-231 it was 32.5 ± 2.1 µM; with HeLa, 29.1 ± 2 µM; in the experiment with MCF-7, 41.6 ± 2.6 µM.

Take `Cc1ccc2c(c1)C(=NNc1ncnc3[nH]ccc13)C(=O)N2` [Compound 6, 3-(2-(7H-pyrrolo[2,3-d]pyrimidin-4-yl)hydrazineylidene)-5-methylindolin-2-one]: the IC50 is 11.7 ± 0.9 µM in the experiment with HepG2; 15.2 ± 1.1 µM with MDA-MB-231; 7.86 to 27.6 µM in [1]; 19.8 ± 1.3 µM in the experiment with HeLa; 27.6 ± 2 µM in the experiment on MCF-7.

In the case of `COc1ccc2c(c1)C(=NNc1ncnc3[nH]ccc13)C(=O)N2` [Compound 7, 3-(2-(7H-pyrrolo[2,3-d]pyrimidin-4-yl)hydrazineylidene)-5-methoxyindolin-2-one], the IC50 in the experiment on HepG2 came to 8.39 ± 0.7 µM. The IC50 with MDA-MB-231 was 5.28 ± 0.3 µM. Besides, on CDK2, inhibition was half-maximal at 302 ± 16 nM (IC50). Also, half-maximal inhibition on EGFR (IC50) was put at 166 ± 10 nM. The compound further came in with an IC50 against Her2 of 157 ± 22 nM. The same compound came in with an IC50 against VEGFR2 of 224 ± 12 nM. In addition, in the experiment with HepG2 cells [2], the “DNA content (%) %G1” value is recorded as 54.22%, the “DNA content (%) %G2/M” value was 11.02%, the “DNA content (%) %S” value was 34.76% and the “DNA content (%) %Sub–G1” value stood at 32.34%. Moreover, the “increase of the DNA in the sub-G1 compared to untreated cells” value with HepG2 cells [2] came to 17 fold. In the experiment on HepG2 cells [3], the “Apoptosis Early” value stood at 9.91%, the “Apoptosis Late” value is 15.92%, the “Apoptosis Total” value is recorded as 32.34% and the Necrosis turned out to be 6.51%. The “Folds of gene expression (Normalized to β-actin) Caspase 3” value in the experiment on Caspase 3 is 5.42 fold and 5.421 fold. For the same compound, the “Folds of gene expression (Normalized to β-actin) Caspase 9” value in the experiment on Caspase 9 is 3.3 fold and 3.295 fold. Besides, in the experiment with HeLa, the IC50 came to 6.37 ± 0.3 µM. For the same compound, in the experiment with MCF-7, the IC50 was found to be 9.08 ± 0.7 µM.

For `O=C1Nc2ccc([N+](=O)[O-])cc2C1=NNc1ncnc2[nH]ccc12` [Compound 8, 3-(2-(7H-pyrrolo[2,3-d]pyrimidin-4-yl)hydrazineylidene)-5-nitroindolin-2-one], the IC50 was 52.1 ± 2.9 µM in the experiment with HepG2, 36.9 ± 2.4 µM in the experiment on MDA-MB-231, 38 ± 2.2 µM with HeLa and 48.5 ± 2.8 µM in the experiment with MCF-7.

As for `COc1cccc2c1C(=O)c1c(O)c3c(c(O)c1C2=O)C[C@@](O)(C(=O)CO)C[C@@H]3O[C@H]1C[C@H](N)[C@H](O)[C@H](C)O1` [Doxorubicin, reference compound], in the experiment on HepG2, the IC50 came to 4.5 ± 0.2 µM.
